Measurements as given in ChEMBL document CHEMBL1143847, “Competitive inhibitors of the CphA metallo-beta-lactamase from Aeromonas hydrophila” (Antimicrob Agents Chemother, 2007).

Columns and labels:
Beta-lactamase [1] = molecular target: T1, Beta-lactamase (Aeromonas hydrophila, UniProt Q44079); assay: Inhibition of Aeromonas hydrophila beta lactamase CphA by competitive inhibition assay
Beta-lactamase [2] = molecular target: T1, Beta-lactamase; assay: Inhibition of Aeromonas hydrophila beta lactamase CphA at pH 7.0
Beta-lactamase [3] = molecular target: T1, Beta-lactamase; assay: Inhibition of Aeromonas hydrophila beta lactamase CphA at pH 8.0
Beta-lactamase [4] = molecular target: T1, Beta-lactamase; assay: Inhibition of Aeromonas hydrophila beta lactamase CphA at pH 9.0
Beta-lactamase [5] = molecular target: T1, Beta-lactamase; assay: Inhibition of Aeromonas hydrophila beta lactamase CphA at pH 10.0
[6] = Inhibition of Aeromonas hydrophila beta lactamase CphA N116H-N220G mutant by competitive inhibition assay
Summary of the method: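 Purified double-mutant enzyme (0.03–0.7 nM) in 20 mM HEPES pH 7.0 with 20 μg/ml BSA. Imipenem was varied 20–200 μM at three inhibitor concentrations and without inhibitor, with no preincubation, at 30°C. Initial rates were Hanes-linearized to give the competitive Ki. The dizinc form was run separately with cefotaxime in 20 mM cacodylate pH 6.5, BSA, 100 μM ZnCl2.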

T1 sequence (Q44079 whole entry): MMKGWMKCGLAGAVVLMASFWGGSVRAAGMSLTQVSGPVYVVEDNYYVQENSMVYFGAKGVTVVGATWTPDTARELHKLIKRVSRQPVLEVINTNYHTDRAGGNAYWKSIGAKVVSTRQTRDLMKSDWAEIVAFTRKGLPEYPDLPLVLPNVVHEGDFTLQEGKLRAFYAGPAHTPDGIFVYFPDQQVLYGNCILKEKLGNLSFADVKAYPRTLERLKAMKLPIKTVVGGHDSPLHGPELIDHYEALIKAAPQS

| SMILES | Ki (Beta-lactamase [1]) | Ki (Beta-lactamase [2]) | Ki (Beta-lactamase [3]) | Ki (Beta-lactamase [4]) | Ki (Beta-lactamase [5]) | Ki [6] |
| --- | --- | --- | --- | --- | --- | --- |
| O=C(O)c1ccncc1C(=O)O | 1100 µM |  |  |  |  |  |
| O=C(O)c1ccccn1 [2-PICOLINIC ACID] | 5.7 µM | 46 µM | 76 µM | 440 µM | 1100 µM | 13 µM |
| O=C(O)c1ccc(C(=O)O)nc1 [PYRIDINE-2,5-DICARBOXYLIC ACID] | 420 µM |  |  |  |  |  |
| O=C(O)c1cccnc1C(=O)O [QUINOLINIC ACID] | 200 µM |  |  |  |  |  |
